Data set [1] can be described thus: Brain area under concentration curve after oral administration in diet-induced obese mouse at a dose of 10 mg/kg for 0-24 hr period, n=3. The format is ADME, organism-based. The conditions noted are these: in vivo. Set-up: time < 24 hr, dose 10 mg/kg, route oral. In outline:
(§1)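 Diet-induced obese mice were given a single oral dose of 10 mg/kg. Plasma and brain were sampled over 24 h. […] Values are mean ± SEM, n = 3.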

Data set [2] is described as follows: Plasma area under concentration curve after oral administration in diet-induced obese mouse at a dose of 10 mg/kg for 0-24 hr period,n=3. Format: ADME, organism-based. More on the design: time < 24 hr, dose 10 mg/kg, route oral. An outline of the steps:
as §1

Data set [3] is described as follows: Concentration in diet-induced obese mouse brain 12 h after 10 mg/kg oral administration. As to conditions: read-out: C12h. More on the design: dose 10 mg/kg, route oral. The format is ADME, organism-based. In outline: as §1
The target of data set [4] is T1, Melanin-concentrating hormone receptor 1 (Homo sapiens, UniProt Q99705). Description: Inhibitory concentration aganist melanin concentrating hormone receptor 1 expressed in IMR-32 cells using [125I]MCH. Format: cell-based.
T1 sequence (Q99705 whole entry): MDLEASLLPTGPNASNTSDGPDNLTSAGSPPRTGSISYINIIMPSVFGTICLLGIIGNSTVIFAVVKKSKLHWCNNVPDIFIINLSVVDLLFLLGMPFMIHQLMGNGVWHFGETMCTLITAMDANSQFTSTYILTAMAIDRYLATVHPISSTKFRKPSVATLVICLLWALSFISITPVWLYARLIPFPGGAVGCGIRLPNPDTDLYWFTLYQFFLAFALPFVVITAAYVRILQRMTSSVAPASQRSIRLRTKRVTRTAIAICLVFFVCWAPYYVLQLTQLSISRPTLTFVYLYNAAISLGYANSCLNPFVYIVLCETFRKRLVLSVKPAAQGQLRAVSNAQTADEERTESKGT
The target in data set [5] is T1, Melanin-concentrating hormone receptor 1. Description: Inhibition of melanin concentrating hormone receptor 1 mediated [Ca2+] release in IMR-32 cells in Ca+2 release cell assay. The format is functional, cell-based.
A short description of data set [6]: Maximum concentration in diet-induced obese mouse brain at 10 mg/kg oral administration; n=3. Format: ADME, organism-based. More on the design: dose 10 mg/kg, route oral. An outline of the steps:
as §1

Data set [7] can be described thus: Plasma area concentration under curve after peroral administration in lean mouse at a dose of 10 mg/kg. The format is ADME, organism-based. Set-up: dose 10 mg/kg, route oral. As to conditions: po. In outline:
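Single oral dose of 10 mg/kg given to lean mice. Plasma exposure is expressed as AUC, and brain AUC was measured alongside it. Interanimal variability was below 25% for all values.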

A short description of data set [8]: Brain area under concentration curve after peroral administration in lean mouse at a dose of 10 mg/kg. Format: ADME, organism-based. Set-up: dose 10 mg/kg, route oral. As to conditions: in vivo, po.
Data set [9] in a line: Plasma concentration after intravenous infusion at a dose of 8 mg/kg/30 min. Format: ADME, organism-based, Canis lupus familiaris. Set-up: route intravenous. As to conditions: dog, read-out: Activity.
A short description of data set [10]: Half-life after oral administration. Format: ADME, organism-based, Canis lupus familiaris. The conditions noted are these: dog, in vivo.
A short description of data set [11]: Peak plasma concentration after oral administration. Format: ADME, organism-based, Canis lupus familiaris. More on the design: route oral. As to conditions: dog.
Data set [12] concerns the target Voltage-gated inwardly rectifying potassium channel KCNH2 (Homo sapiens, UniProt Q12809). Description: Inhibition of human potassium channel HERG.
The nature of data set [13]: Half-life after iv administration at a dose 2.5 mg/kg. Format: ADME, organism-based, Canis lupus familiaris. The conditions noted are these: dog, in vivo. Set-up: dose 2.5 mg/kg, route intravenous. An outline of the steps: (§2)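 Male beagle dogs received a single intravenous bolus of 2.5 mg/kg. Plasma was sampled to derive half-life, Cmax, plasma clearance and AUC0-∞. Values are mean ± SEM.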

Data set [14] deals with Mus musculus. Description: Drug concentration in brain 1 hr after final dose of 10 mg/kg, administered orally. As to conditions: po.
Data set [15] can be described thus: Plasma concentration after intravenous infusion at a dose of 80 mg/kg measured after approximately 12 min. Format: ADME, organism-based, Canis lupus familiaris. More on the design: dose 80 mg/kg, route intravenous. The conditions noted are these: dog, read-out: Activity.
Data set [16] addresses Adrenergic receptor alpha-1 (Homo sapiens) (UniProt P35348+P25100+P35368). Description: Non-selective inhibition against adrenergic-alpha-1 receptor at 10 uM. Format: protein assay.
Data set [17] in a line: Plasma clearance after iv administration at a dose 2.5 mg/kg. The format is ADME, organism-based, Canis lupus familiaris. Set-up: dose 2.5 mg/kg, route intravenous. As to conditions: dog, read-out: Clp (converted). An outline of the steps:
as §2

For data set [18], the system named is Mus musculus. Description: Percent change in body weight after oral administration at a dose of 10 mg/kg b.i.d. as compare to vehicle (1% Tween-80 in water) observed for 28 days.
A short description of data set [19]: Drug concentration in plasma 1 hr after final dose of 30 mg/kg administered orally. The format is ADME, organism-based. Set-up: dose 30 mg/kg, route oral. The conditions noted are these: mouse, po, read-out: Activity. An outline of the steps:
(§3)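 Diet-induced obese mice were dosed orally at 10 or 30 mg/kg b.i.d. for 13 days. Body weight was expressed as % change from vehicle controls. Plasma (μg/mL) and brain (μg/g) drug levels were measured 1 h after the final dose. Values are mean ± SEM, n = 3.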

Data set [20] is described as follows: Drug concentration in plasma 1 hr after final dose of 10 mg/kg administered orally. As to conditions: mouse, po, read-out: Activity. More on the design: dose 10 mg/kg, route oral. Format: ADME, organism-based. In outline:
as §3

Data set [21] in a line: Peak plasma concentration after iv administration at a dose 2.5 mg/kg. Format: ADME, organism-based, Canis lupus familiaris. Set-up: dose 2.5 mg/kg, route intravenous. As to conditions: dog. In outline:
as §2

Data set [22] can be described thus: Drug concentration in brain 1 hr after final dose of 10 mg/kg, administered orally. Format: ADME, organism-based. Set-up: dose 10 mg/kg, route oral. As to conditions: mouse, po, read-out: Activity. An outline of the steps:
as §3

The nature of data set [23]: Bioavailability after oral administration. Format: ADME, organism-based, Canis lupus familiaris. As to conditions: dog, in vivo, read-out: Activity.
The nature of data set [24]: Plasma concentration after intravenous infusion at a dose of 26 mg/kg/30 min. More on the design: route intravenous. The conditions noted are these: dog, read-out: Activity. The format is ADME, organism-based, Canis lupus familiaris.
For data set [25], the system named is Mus musculus. Description: Percent change in body weight after oral administration at a dose of 10 mg/kg b.i.d. as compare to vehicle (1% Tween-80 in water) observed for 13 days.
For data set [26], the target named is Dopamine receptor (Homo sapiens) (UniProt P14416+P35462+P21918+P21917+P21728). Description: Non-selective inhibition against dopamine receptor at 10 uM. The format is protein assay.
For data set [27], the system named is Mus musculus. Description: Percent change in body weight after oral administration at a dose of 30 mg/kg b.i.d. as compare to vehicle (1% Tween-80 in water) observed for 13 days.
In data set [28] the test system is Mus musculus. Description: Percent change in body weight after oral administration at a dose of 30 mg/kg b.i.d. as compare to vehicle (1% Tween-80 in water) observed for 28 days.
Data set [29] in a line: Plasma area under curve after oafter iv administration at a dose 2.5 mg/kg. The format is ADME, organism-based, Canis lupus familiaris. More on the design: dose 2.5 mg/kg, route intravenous. The conditions noted are these: dog, in vivo. In outline: as §2
Data set [30] is described as follows: Plasma area under concentration curve after peroral administration in lean mouse at a dose of 10 mg/kg. The conditions noted are these: po. Set-up: dose 10 mg/kg, route oral. Format: ADME, organism-based.
Data set [31] in a line: Plasma concentration at the end of the first infusion in dog cardiovascular assay; value is in between 1.36-1.43. As to conditions: iv. The format is ADME, Canis lupus familiaris.
Data set [32] in a line: Plasma concentration at the end of the first infusion in dog cardiovascular assay; value is in between 2.75-2.93. Format: ADME, Canis lupus familiaris. The conditions noted are these: iv.

Values joined by “and” are separate entries in the source; they are usually repeats but may differ in a detail not shown here. Equal values may be shown once. A value given as a limit tells only on which side of the number the result lay.

As a reminder, the IC50 is the midpoint of a concentration-inhibition curve. The low end stands for inhibition by little substance, the high end for a need for much substance. Broadly, the Cmax is the maximum level reached in the sampled fluid or tissue. Broadly, the half-life is how long it takes for the measured level to halve. Low readings indicate fast loss, high ones slow loss. The inhibition is the share of the control response that was lost under treatment. The low end stands for a weak effect, the high end for a strong effect.

Voltage-gated inwardly rectifying potassium channel KCNH2, sequence (Q12809 whole entry): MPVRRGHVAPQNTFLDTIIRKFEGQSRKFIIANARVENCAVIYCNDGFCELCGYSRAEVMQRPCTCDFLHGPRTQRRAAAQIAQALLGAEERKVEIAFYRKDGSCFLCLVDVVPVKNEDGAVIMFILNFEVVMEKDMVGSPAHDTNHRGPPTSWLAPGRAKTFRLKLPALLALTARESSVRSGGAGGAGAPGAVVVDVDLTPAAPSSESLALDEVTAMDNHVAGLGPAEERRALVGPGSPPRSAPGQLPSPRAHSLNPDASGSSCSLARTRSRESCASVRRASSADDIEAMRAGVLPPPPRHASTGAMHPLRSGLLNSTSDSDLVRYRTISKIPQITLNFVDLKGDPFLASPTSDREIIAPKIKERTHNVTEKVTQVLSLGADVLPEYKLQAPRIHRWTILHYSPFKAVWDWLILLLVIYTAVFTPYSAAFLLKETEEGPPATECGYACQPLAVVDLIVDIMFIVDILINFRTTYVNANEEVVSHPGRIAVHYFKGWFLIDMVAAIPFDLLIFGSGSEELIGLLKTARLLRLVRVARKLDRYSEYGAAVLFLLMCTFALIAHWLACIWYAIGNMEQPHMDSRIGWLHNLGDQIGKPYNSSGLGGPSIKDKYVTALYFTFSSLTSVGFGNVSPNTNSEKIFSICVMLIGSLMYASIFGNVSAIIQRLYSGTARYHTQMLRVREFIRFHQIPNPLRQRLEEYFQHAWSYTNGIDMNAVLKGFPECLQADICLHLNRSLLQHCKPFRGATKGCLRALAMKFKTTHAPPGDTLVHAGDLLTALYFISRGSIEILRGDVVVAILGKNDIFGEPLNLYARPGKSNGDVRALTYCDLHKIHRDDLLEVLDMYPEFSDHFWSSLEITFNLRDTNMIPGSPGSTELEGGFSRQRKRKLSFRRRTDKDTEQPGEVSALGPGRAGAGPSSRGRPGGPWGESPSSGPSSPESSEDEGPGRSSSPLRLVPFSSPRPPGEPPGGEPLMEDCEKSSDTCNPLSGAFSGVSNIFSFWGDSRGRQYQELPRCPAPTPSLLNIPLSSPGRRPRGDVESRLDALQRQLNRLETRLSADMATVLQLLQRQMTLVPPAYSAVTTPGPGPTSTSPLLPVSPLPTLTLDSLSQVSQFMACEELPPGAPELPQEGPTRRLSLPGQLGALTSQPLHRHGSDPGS

In data set [1], `O=c1cc(NC2CCN(Cc3ccc4[nH]ccc4c3)CC2)c2cc(Cl)ccc2o1` displayed an AUC of 1.18 µg·h/g. This compound also registered an AUC at 24 h in data set [2] of 2870 ng·h/mL. Further, in data set [3], the concentration at 12 h amounted to 18 ng/g. For the same compound, the IC50 in data set [4] was determined as 7 nM; in [5] it was 63 nM. Besides, the peak level in data set [6] (Cmax) was 182 ng/g.

As for `O=c1cc(NC2CCN(Cc3ccc4ncoc4c3)CC2)c2cc(Cl)ccc2o1`, the half-inhibitory concentration (IC50) in data set [4] was found to be 75 nM; in data set [5], 461 nM.

As for `O=c1cc(NC2CCN(C/C=C/c3ccccc3)CC2)c2ccccc2o1`, the IC50 in [4] came out at 191 nM; in data set [5], 1040 nM.

As to `O=c1cc(NC2CCN(Cc3ccc4ccccc4c3)CC2)c2cc(Cl)ccc2o1`, the IC50 in data set [4] was 21 nM; in data set [5], 92 nM.

In the case of `O=c1cc(NC2CCN(C/C=C/c3ccccc3)CC2)c2cc(Cl)ccc2o1`, the AUC in data set [7] is 1920 ng·h/mL; in [8] it was 2.6 µg·h/g. Also, the figures for the concentration for half-maximal inhibition (IC50) in data set [4] and in data set [5] were 9 nM and 211 nM, respectively.

Regarding `O=c1cc(NC2CCN(Cc3ccc4c(c3)CCO4)CC2)c2cc(Cl)ccc2o1`, the AUC in [1] came to 0.449 µg·h/g. The AUC at 24 h in [2] is 621 ng·h/mL. The half-maximal inhibitory concentration (IC50) in [4] amounted to 27 nM; in [5], 41 nM. The same compound returned a Cmax in data set [6] of 294 ng/g.

For the compound `O=c1cc(NC2CCN(Cc3ccc4cc[nH]c4c3)CC2)c2cc(Cl)ccc2o1`, the IC50 came out at 24 nM in data set [4] and 28 nM in data set [5].

In the case of `Cn1ccc2ccc(CN3CCC(/N=c4\cc(O)oc5ccc(Cl)cc45)CC3)cc21`, the IC50 in data set [4] turned out to be 60 nM; in [5], 162 nM.

Consider `O=c1cc(NC2CCN(Cc3ccc4c(c3)OCO4)CC2)c2cc(Cl)ccc2o1`, for which the concentration at 0.5 h amounted to 3330 ng/mL in [9] and 11800 ng/mL in [24]. Moreover, the half-life in [10] was 4.4 h; in data set [13], 3.9 h. Further, the Cmax amounted to 200 ng/mL in [11], 1600 ng/mL in data set [21] and 454 ng/g in data set [6]. In addition, the figures for the IC50 in data set [12], in [4] and in data set [5] were 2250 nM, 2 nM and 28 nM, respectively. Also, the concentration at 1 h in data set [14] was found to be 6460 ng/g; in data set [19] it was 6010 ng/mL; in data set [20], 2000 ng/mL; in data set [22], 2210 ng/g. Besides, the concentration at 0.2 h in data set [15] was 19900 ng/mL. This compound yielded an AUC at 24 h in data set [2] of 6350 ng·h/mL. The inhibition in data set [16] is 75% and 69%; in [26], 60%. Moreover, the clearance in [17] is 15.8 mL/min/kg. For the same compound, the “% change” value in data set [18] was -16%; in data set [25], -6.9%; in [27], -18.2%; in [28], -31%. Further, the concentration at 12 h in data set [3] is 175 ng/g. For the same compound, in [23], the bioavailability was found to be 48%. Besides, in data set [29], the AUC was found to be 2660 ng·h/mL.

In [1], `O=c1cc(NC2CCN(Cc3ccc4ocnc4c3)CC2)c2cc(Cl)ccc2o1` came in with an AUC of 0 µg·h/g. Besides, the IC50 in data set [4] turned out to be 3 nM; in data set [5], 163 nM.

Consider `O=c1cc(NC2CCN(Cc3ccc4sccc4c3)CC2)c2cc(Cl)ccc2o1`, for which the 50% inhibitory concentration (IC50) turned out to be 6 nM in data set [4] and 189 nM in [5].

In the case of `O=c1cc(NC2CCN(Cc3ccc4c(c3)OC(F)(F)O4)CC2)c2cc(Cl)ccc2o1`, the 50% inhibitory concentration (IC50) in data set [4] turned out to be 19 nM; in data set [5], 581 nM.

Take `CC(C)(C)c1ccc(CN2CCC(/N=c3\cc(O)oc4ccc(Cl)cc34)CC2)cc1`: the half-inhibitory concentration (IC50) in [5] was greater than 10000 nM.

For `COc1ccc2oc(O)c/c(=N\C3CCN(C/C=C/c4ccccc4)CC3)c2c1`, the concentration for half-maximal inhibition (IC50) in [4] was 4 nM; in [5] it was 44 nM. Also, the results for the AUC in data set [8] and in data set [30] were 0.43 µg·h/g and 980 ng·h/mL, respectively.

For `COc1ccc2oc(O)c/c(=N\C3CCN(Cc4ccc5c(c4)OCO5)CC3)c2c1`, the Activity in data set [31] and in data set [32] was 2.84 µg/mL each time. The same compound returned a half-maximal inhibitory concentration (IC50) in [5] of 11 nM.

The values above are taken from ChEMBL document CHEMBL1141081, “Discovery and characterization of aminopiperidinecoumarin melanin concentrating hormone receptor 1 antagonists” (J Med Chem, 2005).
